Values after ≈ are worked out from the molar mass of the structure shown.
Key:
[1] = Antiproliferative activity against human RPMI cells assessed as cell viability at 1 uM by MTT assay; format: functional; conditions: read-out: Activity
Procedure, shortened: (§1)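 Log-phase cells, kept in supplemented RPMI 1640 (HSF in DMEM/10% FBS) at 37 °C, 5% CO2, were exposed 24 h to 1, 50 or 100 µM compound from DMSO. They were washed, given 0.5 mg/mL MTT in HEPES buffer pH 7.4 for 45 min at 37 °C, and formazan was dissolved in DMSO and read at 570 nm. Values are % viability versus control from three independent measurements.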

[2] = Lipophilicity, log kw in dioxane aqueous system at pH 3.5; format: physicochemical; conditions: buffer
Procedure, shortened: (§2)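 RP-HPLC on an octadecyl silica column (150 × 4.6 mm, 5 µm) at 22 ± 1 °C, flow 1.0 mL min⁻¹, UV detection at 254 nm. Mobile phase was methanol, acetonitrile or dioxane with water and 0.01 M phosphate buffer pH 3.5 containing 0.05 M DEA. log k_W was extrapolated to pure water by regression.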

[3] = Antiproliferative activity against human skin fibroblast assessed as cell viability at 50 uM by MTT assay; format: cell-based; conditions: human skin fibroblasts, read-out: Activity
Procedure, shortened: (§3)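 MTT viability assay on primary human skin fibroblasts grown in DMEM with 10% FBS and penicillin/streptomycin. Compounds were dissolved in DMSO and given at 1, 50 or 100 µM for 24 h. Cells were washed in HEPES-buffered medium (pH 7.4) and then given MTT 0.5 mg mL⁻¹ for 45 min at 37 °C. Formazan was dissolved in DMSO and read at 570 nm. Viability is % of control; three independent measurements.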

[4] = tested on: HeLa; test: Antiproliferative activity against human HeLa cells assessed as cell viability at 1 uM by MTT assay; format: functional; conditions: read-out: Activity; procedure, shortened: as §1
[5] = Lipophilicity, log kw in methanol aqueous system at pH 3.5; format: physicochemical; procedure, shortened: as §2
[6] = Antiproliferative activity against human skin fibroblast assessed as cell viability at 1 uM by MTT assay; format: cell-based; conditions: human skin fibroblasts, read-out: Activity; procedure, shortened: as §1
[7] = Antiproliferative activity against human RPMI cells assessed as cell viability at 50 uM by MTT assay; format: functional; conditions: read-out: Activity; procedure, shortened: as §1
[8] = tested on: HeLa; test: Antiproliferative activity against human HeLa cells assessed as cell viability at 50 uM by MTT assay; format: functional; conditions: read-out: Activity; procedure, shortened: as §1
[9] = Lipophilicity, log kw in acetonitrile aqueous system at pH 3.5; format: physicochemical; procedure, shortened: as §2
[10] = Antiproliferative activity against human skin fibroblast assessed as cell viability at 100 uM by MTT assay; format: cell-based; conditions: human skin fibroblasts, read-out: Activity; procedure, shortened: as §3
[11] = Antiproliferative activity against human RPMI cells assessed as cell viability at 100 uM by MTT assay; format: functional; conditions: read-out: Activity; procedure, shortened: as §1
[12] = tested on: HeLa; test: Antiproliferative activity against human HeLa cells assessed as cell viability at 100 uM by MTT assay; format: functional; conditions: read-out: Activity; procedure, shortened: as §1
[13] = tested on: Candida albicans; test: Antimicrobial activity against Candida albicans ATCC 10231 at 100 ug/mL by disc-diffusion method; format: functional; conditions: read-out: IZ
Procedure, shortened: (§4)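 Kirby–Bauer disc diffusion: 5 mm paper discs soaked in compound solution in DMSO (100 or 200 µg/mL; reference drugs 200 µg/mL) and laid on inoculated Mueller-Hinton agar (bacteria) or Sabouraud agar (C. albicans, Aspergillus). DMSO discs were the control. Plates ran 24 h at 35 °C. Inhibition zone diameter was scored 0–10 mm R, 11–16 mm I, 17–25 mm S; triplicate.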

[14] = tested on: Streptococcus agalactiae; test: Antimicrobial activity against Streptococcus agalactiae at 200 ug/mL by disc-diffusion method; format: functional; conditions: read-out: IZ; procedure, shortened: as §4
[15] = tested on: Klebsiella aerogenes; test: Antimicrobial activity against Enterobacter aerogenes at 200 ug/mL by disc-diffusion method; format: functional; conditions: read-out: IZ; procedure, shortened: as §4
[16] = tested on: Escherichia coli; test: Antimicrobial activity against Escherichia coli ATCC 25922 at 200 ug/mL by disc-diffusion method; format: functional; conditions: read-out: IZ; procedure, shortened: as §4
[17] = tested on: Staphylococcus aureus; test: Antimicrobial activity against Staphylococcus aureus ATCC 25923 after 24 hrs by microdilution assay; format: functional; conditions: ATCC 25923, 24 h
[18] = tested on: Escherichia coli; test: Antimicrobial activity against Escherichia coli ATCC 25922 at 100 ug/mL by disc-diffusion method; format: functional; conditions: read-out: IZ; procedure, shortened: as §4
[19] = tested on: Klebsiella pneumoniae; test: Antimicrobial activity against Klebsiella pneumoniae at 100 ug/mL by disc-diffusion method; format: functional; conditions: read-out: IZ; procedure, shortened: as §4
[20] = tested on: Staphylococcus aureus; test: Antimicrobial activity against Staphylococcus aureus ATCC 25923 at 200 ug/mL by disc-diffusion method; format: functional; conditions: read-out: IZ; procedure, shortened: as §4
[21] = tested on: Aspergillus sp.; test: Antimicrobial activity against Aspergillus sp. at 200 ug/mL by disc-diffusion method; format: functional; conditions: read-out: IZ; procedure, shortened: as §4
[22] = tested on: Aspergillus sp.; test: Antimicrobial activity against Aspergillus sp. at 100 ug/mL by disc-diffusion method; format: functional; conditions: read-out: IZ; procedure, shortened: as §4
[23] = tested on: Streptococcus agalactiae; test: Antimicrobial activity against Streptococcus agalactiae at 100 ug/mL by disc-diffusion method; format: functional; conditions: read-out: IZ; procedure, shortened: as §4
[24] = tested on: Staphylococcus epidermidis; test: Antimicrobial activity against Staphylococcus epidermidis at 200 ug/mL by disc-diffusion method; format: functional; conditions: read-out: IZ; procedure, shortened: as §4
[25] = tested on: Streptococcus pyogenes; test: Antimicrobial activity against Streptococcus pyogenes at 100 ug/mL by disc-diffusion method; format: functional; conditions: read-out: IZ; procedure, shortened: as §4
[26] = tested on: Pseudomonas aeruginosa; test: Antimicrobial activity against Pseudomonas aeruginosa ATCC 27853 at 200 ug/mL by disc-diffusion method; format: functional; conditions: read-out: IZ; procedure, shortened: as §4
[27] = tested on: Proteus vulgaris; test: Antimicrobial activity against Proteus vulgaris at 200 ug/mL by disc-diffusion method; format: functional; conditions: read-out: IZ; procedure, shortened: as §4
[28] = tested on: Klebsiella pneumoniae; test: Antimicrobial activity against Klebsiella pneumoniae at 200 ug/mL by disc-diffusion method; format: functional; conditions: read-out: IZ; procedure, shortened: as §4
[29] = tested on: Staphylococcus aureus; test: Antimicrobial activity against Staphylococcus aureus ATCC 25923 at 100 ug/mL by disc-diffusion method; format: functional; conditions: read-out: IZ; procedure, shortened: as §4
[30] = tested on: Klebsiella aerogenes; test: Antimicrobial activity against Enterobacter aerogenes at 100 ug/mL by disc-diffusion method; format: functional; conditions: read-out: IZ; procedure, shortened: as §4
[31] = tested on: Proteus vulgaris; test: Antimicrobial activity against Proteus vulgaris at 100 ug/mL by disc-diffusion method; format: functional; conditions: read-out: IZ; procedure, shortened: as §4
[32] = tested on: Candida albicans; test: Antimicrobial activity against Candida albicans ATCC 10231 at 200 ug/mL by disc-diffusion method; format: functional; conditions: read-out: IZ; procedure, shortened: as §4
[33] = tested on: Streptococcus pyogenes; test: Antimicrobial activity against Streptococcus pyogenes at 200 ug/mL by disc-diffusion method; format: functional; conditions: read-out: IZ; procedure, shortened: as §4
[34] = tested on: Pseudomonas aeruginosa; test: Antimicrobial activity against Pseudomonas aeruginosa ATCC 27853 at 100 ug/mL by disc-diffusion method; format: functional; conditions: read-out: IZ; procedure, shortened: as §4
[35] = tested on: Staphylococcus epidermidis; test: Antimicrobial activity against Staphylococcus epidermidis at 100 ug/mL by disc-diffusion method; format: functional; conditions: read-out: IZ; procedure, shortened: as §4

Clc1ccc(N2CCn3cnnc32)cc1
viability at 1 µM [1]: 104%
logKw [2]: 1.89
viability at 50 µM [3]: 90.9%
viability at 1 µM [4]: 77.9%
logKw [5]: 2.19
viability at 1 µM [6]: 101%
viability at 50 µM [7]: 96.9%
viability at 50 µM [8]: 67.6%
logKw [9]: 2.7
viability at 100 µM [10]: 90.7%
viability at 100 µM [11]: 87.5%
viability at 100 µM [12]: 68.4%

COc1ccc(N2CCn3cnnc32)cc1
viability at 1 µM [1]: 102%
logKw [2]: 1.22
viability at 50 µM [3]: 95.2%
viability at 1 µM [4]: 93%
logKw [5]: 1.87
viability at 1 µM [6]: 105%
viability at 50 µM [7]: 96.5%
viability at 50 µM [8]: 91.7%
logKw [9]: 1.56
viability at 100 µM [10]: 89.3%
viability at 100 µM [11]: 91.3%
viability at 100 µM [12]: 80.6%

Cc1cc(Cl)ccc1OCc1nnc2n1CCN2c1ccc(Cl)cc1
viability at 1 µM [1]: 46.4%
logKw [2]: 3.87
viability at 50 µM [3]: 74%
viability at 1 µM [4]: 92.1%
logKw [5]: 4.61
viability at 1 µM [6]: 79.5%
viability at 50 µM [7]: 32.4%
viability at 50 µM [8]: 71.8%
logKw [9]: 3.7
viability at 100 µM [10]: 71%
viability at 100 µM [11]: 31.1%
viability at 100 µM [12]: 71%

Cc1ccc(N2CCn3c(COc4ccc(Cl)cc4C)nnc32)cc1
viability at 1 µM [1]: 85.5%
zone of inhibition at 100 µg/mL [13]: 0 mm
zone of inhibition at 200 µg/mL [14]: 0 mm
zone of inhibition at 200 µg/mL [15]: 0 mm
zone of inhibition at 200 µg/mL [16]: 0 mm
MIC [17]: 44 µM (≈ 15.6 µg/mL)
zone of inhibition at 100 µg/mL [18]: 0 mm
zone of inhibition at 100 µg/mL [19]: 0 mm
zone of inhibition at 200 µg/mL [20]: 17 mm
logKw [2]: 1.1
zone of inhibition at 200 µg/mL [21]: 0 mm
zone of inhibition at 100 µg/mL [22]: 0 mm
zone of inhibition at 100 µg/mL [23]: 0 mm
zone of inhibition at 200 µg/mL [24]: 17 mm
zone of inhibition at 100 µg/mL [25]: 0 mm
viability at 50 µM [3]: 56.9%
viability at 1 µM [4]: 95.1%
zone of inhibition at 200 µg/mL [26]: 0 mm
logKw [5]: 1.58
zone of inhibition at 200 µg/mL [27]: 0 mm
viability at 1 µM [6]: 74.9%
zone of inhibition at 200 µg/mL [28]: 0 mm
zone of inhibition at 100 µg/mL [29]: 11 mm
viability at 50 µM [7]: 27.7%
zone of inhibition at 100 µg/mL [30]: 0 mm
viability at 50 µM [8]: 75.2%
zone of inhibition at 100 µg/mL [31]: 0 mm
zone of inhibition at 200 µg/mL [32]: 0 mm
logKw [9]: 1
viability at 100 µM [10]: 62.1%
zone of inhibition at 200 µg/mL [33]: 0 mm
zone of inhibition at 100 µg/mL [34]: 0 mm
viability at 100 µM [11]: 25.4%
viability at 100 µM [12]: 75.6%
zone of inhibition at 100 µg/mL [35]: 11 mm

Cc1ccc(N2CCn3c(COc4ccc(Cl)cc4)nnc32)cc1
viability at 1 µM [1]: 104%
logKw [2]: 3.55
viability at 50 µM [3]: 68.4%
viability at 1 µM [4]: 89%
logKw [5]: 4.27
viability at 1 µM [6]: 88.1%
viability at 50 µM [7]: 39.5%
viability at 50 µM [8]: 78.3%
logKw [9]: 3.04
viability at 100 µM [10]: 64.7%
viability at 100 µM [11]: 39.9%
viability at 100 µM [12]: 77.9%

From ChEMBL document CHEMBL1149773, “Synthesis, determination of the lipophilicity, anticancer and antimicrobial properties of some fused 1,2,4-triazole derivatives” (Eur J Med Chem, 2008)
